Measurements from different studies.
Each line is one published result; the experiments were not run side by side.
YES1: Tyrosine-protein kinase Yes (YES1, Homo sapiens, UniProt P07947)

Compound | target | effect on | action | method | tested at | measurement | result
COc1cc2nccc(Oc3ccc(NC(=O)c4c5n(n(-c6ccc(F)cc6)c4=O)CCCC5)cc3)c2cc1OC | YES1 | enzyme activity | inhibitor |  | 0.1 µM | inhibition | 1%
CNC(=O)c1cc(Oc2ccc(NC(=O)Nc3ccc(Cl)c(C(F)(F)F)c3)cc2)ccn1 | YES1 | cell-free assay |  |  | 0.5 µM | remaining signal | 82.8%
N#CC1(c2ccccn2)CCN(Cc2cc(C(=O)N3CCCC3)c(=O)n3ccccc23)CC1 | YES1 | cell-free assay |  | competition with immobilised ligand | 1 µM | remaining binding | 84%
CC(C)(C)C(=O)c1sc(NC2CCCCC2)nc1N | YES1 | enzyme activity | inhibitor |  | 10 µM | remaining activity | 109%
c1ccc(CNc2nc(N3CCOc4ccccc43)nc3c2CCCC3)cc1 | YES1 | target engagement in cells | inhibitor | chemoproteomics | 20 mM | inhibition | -4.3%
FC(F)(F)Oc1cccc(-c2cnc3ccc(-c4ccncc4)nn23)c1 | YES1 | enzyme activity | inhibitor | radiometric | 1 µM | activity vs control | 82%
FC(F)c1nc2ccccc2n1-c1nc(N2CCOCC2)nc(N2CCOCC2)n1 | YES1 | enzyme activity | inhibitor |  | 10 µM | remaining activity | 72%
Cc1ccc(C(=O)NCc2ccsc2)cc1C#Cc1cn(C(C)C)c2ncnc(N)c12 | YES1 | enzyme activity | inhibitor |  | 1 µM | activity vs control | 2%
CC(C)(C)c1nc2c(s1)c1nc(N)ncc1c1ccc(NS(=O)(=O)c3c(F)cccc3F)c(F)c12 | YES1 | enzyme activity | inhibitor | radiometric | 1 µM | remaining activity | 124%
N#CCCc1ccc2c(c1)-c1[nH]c3ccc([N+](=O)[O-])cc3c1CC(=O)N2 | YES1 | cell-free assay |  |  | 0.5 µM | remaining signal | 35.8%
O=C(Nc1cnn(-c2csc(C(=O)NC3COC3)c2)c1)Nc1c(F)cccc1Cl | YES1 | enzyme activity | inhibitor |  | 5 µM | remaining activity | 91%
Cc1noc([C@H]2C[C@@H](c3ccc(C(F)(F)F)cc3)CN(C(=O)N3CCS(=O)(=O)C3)C2)n1 | YES1 | cell-free assay |  | competition with immobilised ligand | 1 µM | remaining binding | 100%
CC/C(=N\NC(=O)NCc1cccc(O)c1)c1ccc(O)c(C)c1O | Tyrosine-protein kinase Yes (YES1, Homo sapiens, UniProt P07947, T348I) | enzyme activity | inhibitor |  | 0.1 µM | inhibition | 6.2%
Cc1ccc(Nc2nccc(N(C)c3ccc4c(C)n(C)nc4c3)n2)cc1S(N)(=O)=O | YES1 | cell-free assay |  |  | 0.5 µM | remaining signal | 52.6%
CN(c1ncccc1CNc1nc(Nc2ccc3c(c2)CC(=O)N3)ncc1C(F)(F)F)S(C)(=O)=O | YES1 | enzyme activity | inhibitor |  | 1 µM | inhibition | 51.6%
COc1cc(Nc2cnc(C#N)c(O[C@H](C)CN(C)C)n2)ncc1-c1cnn(C)c1 | YES1 | enzyme activity | inhibitor | radiometric | 1 µM | remaining activity | 93%
CS(=O)(=O)N1CCCC(NC(=O)[C@H](CCC2CCCCC2)NC(=O)c2ccc(CNC(=O)c3cnc4ccccn34)cc2)C1 (stereo partly drawn) | YES1 | cell-free assay |  | competition with immobilised ligand | 0.1 µM | remaining binding | 88%
Cc1ccc(NC(=O)c2ccc(C)c(C(F)(F)F)c2)cc1C#Cc1nn(C2CCC(O)CC2)c2ncnc(N)c12 (stereo not drawn) | YES1 | cell-free assay |  |  | 10 µM | remaining signal | 0%
CC(C)(O)c1cncc(-c2nc3ccc(F)cc3n2C2CC2)c1 | YES1 | cell-free assay |  | competition with immobilised ligand | 1 µM | remaining binding | 100%
COc1cc(/C=C/C(=O)CC(=O)/C=C/c2ccc(O)c(OC)c2)ccc1O | YES1 | enzyme activity | inhibitor |  | 1 µM | activity vs control | 62%
Cc1cnc(NC2CCOCC2)nc1-n1cnc(C(=O)NC(CN)c2cc(F)cc(Cl)c2)c1 (stereo not drawn) | YES1 | enzyme activity | inhibitor | radiometric | 1 µM | remaining activity | 97%
COc1cc2ncnc(Nc3ccc(Oc4ccccc4)cc3C)c2cc1OC | YES1 | enzyme activity | inhibitor |  | 1 µM | inhibition | 99%
CN(C)C(=O)Cn1cc(-c2nc(C3(c4ccc(-c5cnc(N)nc5)cc4)CC3)no2)cn1 | YES1 | cell-free assay |  | competition with immobilised ligand | 1 µM | remaining binding | 87%
CCN(CC)CCNC(=O)c1c(C)[nH]c(/C=C2\C(=O)Nc3ccc(F)cc32)c1C | YES1 | enzyme activity | inhibitor |  | 0.3 µM | inhibition | 69%
C[C@@H](c1cccc(C#N)c1)n1cc(Cl)cc(C(N)=O)c1=N | YES1 | cell-free assay |  | competition with immobilised ligand | 1 µM | remaining binding | 93%
Nc1nc(NC2CCCCC2)sc1C(=O)c1ccccc1 | YES1 | enzyme activity | inhibitor |  | 10 µM | remaining activity | 114%
O=C(O)[C@H]1[C@H](Cn2nnc3ccccc3c2=O)CC[C@@H]1C(=O)c1ccc(OCCC2CCOCC2)cc1 | YES1 | cell-free assay |  | competition with immobilised ligand | 1 µM | remaining binding | 100%
Cc1sc(C(=O)NC2COC2)cc1-n1cc(NC(=O)Nc2c(F)cccc2Cl)cn1 | YES1 | enzyme activity | inhibitor |  | 10 µM | remaining activity | 81.4%
CS(=O)(=O)NCC[C@H](NC(=O)c1cncc2c1cnn2-c1ccc(F)cc1)c1ccnc(S(C)(=O)=O)c1 | YES1 | cell-free assay |  | competition with immobilised ligand | 1 µM | remaining binding | 100%
CCN(CC)c1ccc(C2=NNC(=O)CC2C)cc1[N+](=O)[O-] (stereo not drawn) | YES1 | enzyme activity | inhibitor |  | 10 µM | remaining activity | 105%
